Among the data in ChEMBL document CHEMBL1140686, “Indanylacetic acids as PPAR-delta activator insulin sensitizers” (Bioorg Med Chem Lett, 2007) are Activity and EC50 values, retold here.

Calls of active or inactive are those of the source. The calls are words filed in the database; no cut-off is given here.

The test system of experiment [1] is Mus musculus. Put plainly: Increase in serum HDL level in hApoA1 mouse model at 10 mg/kg, po. In kind it is functional.
The subject of experiment [2] is Mus musculus. Put plainly: Decrease in serum triglyceride level in hApoA1 mouse model at 10 mg/kg, po. Set-up: scale not given: the % may be the effect or the level left. In kind it is functional.
Experiment [3] has as its target T1, Peroxisome proliferator-activated receptor alpha (Homo sapiens) (UniProt Q07869).
T1 sequence (whole entry): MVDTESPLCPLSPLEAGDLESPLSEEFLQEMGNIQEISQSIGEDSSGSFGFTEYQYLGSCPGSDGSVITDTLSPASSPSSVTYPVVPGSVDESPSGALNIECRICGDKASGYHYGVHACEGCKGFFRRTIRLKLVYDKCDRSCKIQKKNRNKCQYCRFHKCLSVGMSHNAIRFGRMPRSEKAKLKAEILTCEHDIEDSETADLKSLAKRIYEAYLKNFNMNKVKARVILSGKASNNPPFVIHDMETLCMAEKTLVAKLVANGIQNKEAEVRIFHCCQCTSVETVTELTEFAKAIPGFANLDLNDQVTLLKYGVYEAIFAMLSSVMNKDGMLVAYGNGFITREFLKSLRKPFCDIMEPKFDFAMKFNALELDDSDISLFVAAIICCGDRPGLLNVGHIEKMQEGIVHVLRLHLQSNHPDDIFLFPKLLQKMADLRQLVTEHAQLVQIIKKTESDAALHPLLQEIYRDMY
The experiment can be described thus: (§1) Agonist activity at PPARalpha by FRET assay. In kind it is functional. A digest of the protocol:
(§2)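 FRET coactivator-recruitment assay run with the PPAR-δ ligand binding domain (GST-tagged human PPAR-δ LBD) and separately with the PPAR-α ligand binding domain. Compounds were incubated with europium-labelled anti-GST antibody, biotinylated TRAP220 coactivator protein and streptavidin-labelled APC. Read in a fluorimeter at excitation 340 nm and emission 615 and 665 nm.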

For experiment [4], the target named is T2, Peroxisome proliferator-activated receptor alpha (Homo sapiens, UniProt Q07869).
T2 sequence (Q07869 whole entry): T1 sequence (whole entry)
The description is as §1. It counts as functional. A digest of the protocol: as §2

Another experiment deals with 3T3-L1. Put plainly: Induction of insulin receptor in mouse 3T3L1 cells assessed as insulin sensitizing activity. It counts as functional, cell-based. The following applies: for EC50: Mus musculus, 3T3-L1. In a few lines:
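3T3-L1 preadipocytes grown about 1 week to 2 days post-confluence, then exposed 2 days to compound plus 0.5 µM IGF-1 in DMEM/10% FBS/2 mM glutamine/pen-strep, then 4 days in plain medium. Cells bound 0.1 nM [125I]insulin ± 100 nM unlabeled insulin for 1 h at room temperature, were washed and lysed in 1 N NaOH, then gamma-counted. EC50 taken where a plateau was reached; percent maximal stimulation recorded.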

The target of experiment [5] is Peroxisome proliferator-activated receptor delta (Homo sapiens) (UniProt Q03181). The experiment can be described thus: Agonist activity at GST-tagged human PPARdelta by FRET assay.
Experiment [6] relates to Mus musculus. Put plainly: Reduction in blood glucose level in db/db mouse at 10 mg/kg, po. Set-up: dose 10 mg/kg. It counts as functional, organism-based.
The subject of experiment [7] is Mus musculus. Put plainly: Reduction in blood glucose level in db/db mouse at 3 mg/kg, po. In kind it is functional, organism-based. Details: dose 3 mg/kg.
Experiment [8] concerns Mus musculus. Put plainly: Increase in serum HDL level in hApoA1 mouse model at 30 mg/kg, po. In kind it is functional.
The test system of experiment [9] is Mus musculus. Put plainly: Decrease in serum triglyceride level in hApoA1 mouse model at 30 mg/kg, po. It counts as functional. Set-up: scale not given: the % may be the effect or the level left.

Chain of Peroxisome proliferator-activated receptor delta (Homo sapiens) (Q03181 whole entry, looked up): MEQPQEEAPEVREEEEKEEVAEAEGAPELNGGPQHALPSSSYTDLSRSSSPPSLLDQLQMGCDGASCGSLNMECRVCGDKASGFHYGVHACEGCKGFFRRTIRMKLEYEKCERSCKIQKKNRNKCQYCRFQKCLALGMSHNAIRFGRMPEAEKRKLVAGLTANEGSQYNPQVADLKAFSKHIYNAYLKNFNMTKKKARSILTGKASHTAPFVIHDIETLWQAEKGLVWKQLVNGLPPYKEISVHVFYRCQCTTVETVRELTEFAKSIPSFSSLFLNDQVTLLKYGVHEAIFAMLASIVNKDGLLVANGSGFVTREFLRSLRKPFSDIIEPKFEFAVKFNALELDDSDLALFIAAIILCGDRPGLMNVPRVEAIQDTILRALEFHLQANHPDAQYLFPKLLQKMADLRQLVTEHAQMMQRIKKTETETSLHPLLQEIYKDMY

`Cc1cc(SCc2sc(-c3ccc(C(F)(F)F)cc3)nc2C)ccc1OCC(=O)O` [GW501516]: the Activity amounted to 30% in the experiment on Mus musculus [1] and 33% in the experiment on Mus musculus [2].
As usually defined, the EC50 is the concentration that produces a half-maximal response. Turning to `Cc1oc(-c2ccccc2)nc1CCOc1ccc2c(c1)CC(C)C2CC(=O)O` (configuration not stated), the results for the Activity (in experiment [3]; in the experiment with 3T3-L1) were 11% and 58%, respectively. Moreover, the EC50 in [4] is 7.47 µM; with 3T3-L1, 5.44 µM.
Consider `Cc1oc(-c2ccccc2)nc1CCOc1ccc2c(c1)OCC2CC(=O)O` (configuration not stated), for which, in [3], the Activity turned out to be 15%. Further, in experiment [4], the concentration giving a half-maximal response (EC50) worked out at 10 µM.
Consider `Cc1oc(-c2ccccc2)nc1CCOc1ccc2c(c1)CCC[C@H]2CC(=O)O`, for which the Activity in experiment [3] turned out to be 58%; in [5], 50%. In addition, the EC50 in [4] was 2.19 µM.
Take `CN(CCOc1ccc(CC2SC(=O)NC2=O)cc1)c1ccccn1` (configuration not stated): the outcome with Mus musculus [6] was Active.
Consider `Cc1oc(-c2ccc(-c3ccccc3)cc2)nc1CCOc1ccc2c(c1)CC[C@H]2CC(=O)O`, for which the EC50 in [4] was 2.72 µM; in the experiment with 3T3-L1 it was 0.045 µM. Also, the result with Mus musculus [7] was Active. Also, the Activity with Mus musculus [8] is recorded as 29%; in the experiment with Mus musculus [9] it was 38%.
Consider `Cc1oc(-c2ccccc2)nc1CCOc1ccc2c(c1)C(C)(C)CC2CC(=O)O` (configuration not stated), for which the Activity in experiment [3] stood at 7.5%; with 3T3-L1 it was 66%; in experiment [5], 38%. Also, the EC50 in [4] is 10 µM; in the experiment on 3T3-L1, 0.253 µM.
